Reference: article PMC3944078 (ACS chemical biology, 2013)
Like-named read-outs stand apart in the source and are kept apart here.

What was measured:
MBP [1] = molecular target: T1, MBP (Escherichia coli, UniProt P0AEX9); test: DSF thermal stability of MBP with ligands; assay type: binding, E. coli; conditions: 1 µM MBP, 1mM ligand
MBP [2] = molecular target: T1, MBP; test: CARS with MBP, SO fluorescence, 96-well; assay type: binding, E. coli; conditions: for Change in SO fluorescence in the presence of MBP: negative controls, 0–1 mM
E. coli MBP = conditions: MBP ligand; cited from earlier work
[3] = test system: HEK-cell line stably expressing I477N-mutant myocilin; test: Mutant myocilin cellular secretion assay; assay type: cell-based; conditions: 20, 100, 200 µM compound, 24 h, immunoblotting of media
myoc-OLF [4] = molecular target: T2, myoc-OLF (Homo sapiens, UniProt Q99972); test: myoc-OLF amyloid fibrillization assay; assay type: biochemical; conditions: for myoc-OLF fibrillization (ThT fluorescence): ~3 d, 96-well format; for Fibrils/deposits by AFM: after fibrillization assay
T2 sequence (Q99972 244-503 limits assumed): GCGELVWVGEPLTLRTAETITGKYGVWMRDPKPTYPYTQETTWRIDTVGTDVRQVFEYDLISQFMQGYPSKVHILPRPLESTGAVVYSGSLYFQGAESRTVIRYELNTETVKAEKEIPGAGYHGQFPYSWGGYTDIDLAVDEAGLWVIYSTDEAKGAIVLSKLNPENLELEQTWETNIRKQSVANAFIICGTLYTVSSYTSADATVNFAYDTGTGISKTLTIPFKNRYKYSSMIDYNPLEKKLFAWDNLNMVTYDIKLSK

[5] = test system: HEK-cell line stably expressing I477N-mutant myocilin; test: Cellular toxicity profile; assay type: cell-based; conditions: up to 200 µM
Solubility in cell media = assay type: physicochemical; conditions: addition to cell media
myoc-OLF [6] = molecular target: T2, myoc-OLF; test: Differential scanning fluorimetry; assay type: binding; conditions: DSF; hits at concentrations used for screening
myoc-OLF [7] = molecular target: T2, myoc-OLF; test: SPR binding to immobilized myoc-OLF; conditions: for Binding mode by SPR: sensorgram inspection
[8] = Solubility behavior under SPR conditions; assay type: physicochemical
myoc-OLF [9] = molecular target: T2, myoc-OLF; test: CARS with myoc-OLF, TMAO dose-dependent SO fluorescence, 96-well; assay type: binding; conditions: 1 µM myoc-OLF, 0.6 M GdnHCl
Outline: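 myoc-OLF was expressed as a Factor Xa-cleavable MBP fusion and purified. TMAO was titrated at 0−1 M, and protein was added last, just before fluorescence readings. The signal window was the SO fluorescence difference with versus without 1 M TMAO.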

[10] = standard SPR conditions, 5% DMSO
[11] = standard SPR conditions, compounds dissolved in 5% DMSO

OC[C@H]1O[C@H](O[C@H]2[C@H](O)[C@@H](O)C(O)O[C@@H]2CO)[C@H](O)[C@@H](O)[C@@H]1O (mixture of isomers) [Maltose, maltose]
Change in melting temperature (ITm) (MBP [1]): 10 K | Decrease in SO fluorescence intensity (MBP [2]; at low micromolar concentrations, 2 µM MBP, 0.6 M GdnHCl): 50% | Kd (E. coli MBP): 1 µM

O=c1cc(-c2ccccc2)oc2c(O)c(O)ccc12 [A1, 7,8-dihydroxyflavone]
Secretion of I477N-mutant myocilin [3]: increased I477N-mutant myocilin secretion in a dose-dependent manner | myoc-OLF fibrillization (ThT fluorescence) (myoc-OLF [4]): dose-dependent decrease in myoc-OLF fibrilization | Cellular toxicity profile [5]: adequate | Solubility in cell media (Solubility in cell media): adequate solubility

O=c1cc(-c2ccc(O)cc2)oc2cc(O)cc(O)c12 [Apigenin, 4’,5,7-trihydroxyflavone]
ΔTm (myoc-OLF [6]): −0.3 ± 0.2 °C | Fibrils/deposits by AFM (myoc-OLF [4]): no fibrils apparent | myoc-OLF fibrillization (ThT fluorescence) (myoc-OLF [4]): decreased myoc-OLF fibrillization in a dose-dependent manner | Solubility in cell media (Solubility in cell media): precipitated upon addition to the cell media

O=C(O)C1=CC(=C(c2ccc(O)c(C(=O)O)c2)c2ccc(O)c(C(=O)O)c2)C=CC1=O [Aurintricarboxilic acid, Aurintricarboxylic acid]
ΔTm (myoc-OLF [6]): 0.3 ± 0.2 °C | Fibrils/deposits by AFM (myoc-OLF [4]): high levels of deposits similar to vehicle control | myoc-OLF fibrillization (ThT fluorescence) (myoc-OLF [4]): increase in ThT fluorescence | Kd (myoc-OLF [7]): 17.1 ± 9.6 µM

O=C1Nc2ccccc2C1=Cc1cc(Br)c(O)c(Br)c1 [G5]
Secretion of I477N-mutant myocilin [3]: increased I477N-mutant myocilin secretion in a dose-dependent manner | myoc-OLF fibrillization (ThT fluorescence) (myoc-OLF [4]): potent fibril inhibition | Cellular toxicity profile [5]: adequate | Solubility in cell media (Solubility in cell media): adequate solubility

O=C1Nc2ccc(I)cc2C1=Cc1cc(Br)c(O)c(Br)c1 [GW5074, 3-(3,5-dibromo-4-hydroxybenzylidine-5-iodo-1,3-dihydro-indol-2-one)]
ΔTm (myoc-OLF [6]): 0.2 ± 0.0 °C | Fibrils/deposits by AFM (myoc-OLF [4]): no fibrils apparent | myoc-OLF fibrillization (ThT fluorescence) (myoc-OLF [4]): decreased myoc-OLF fibrillization in a dose-dependent manner | Kd (myoc-OLF [7]; read-out: Kd from SPR, standard SPR conditions, compounds dissolved in 5% DMSO): 33.5 ± 20.9 µM | Solubility behavior [8, 10]: poor solubility behavior | Solubility in cell media (Solubility in cell media): precipitated upon addition to the cell media

O=C(/C=C/c1ccc(O)cc1)c1ccc(O)cc1O [Isoliquiritigenin]
Binding mode by SPR (myoc-OLF [7]): bind non-specifically | Kd from SPR (myoc-OLF [7]; [11]): linear dose-response

O=c1c(O)c(-c2ccc(O)cc2O)oc2cc(O)cc(O)c12 [Morin]
ΔTm (myoc-OLF [6]): −0.4 ± 0.4 °C | Binding mode by SPR (myoc-OLF [7]): non-stoichiometric binders | Kd from SPR (myoc-OLF [7]; with surfactant P-20 in buffer solution): weak sigmoidal response ^c, ^d | Solubility behavior [8, 10]: poor solubility behavior

O=c1c(O)c(-c2cc(O)c(O)c(O)c2)oc2cc(O)cc(O)c12 [Myricetin]
ΔTm (myoc-OLF [6]): 1.7 ± 0.0 °C | Binding mode by SPR (myoc-OLF [7]): bind non-specifically | Kd from SPR (myoc-OLF [7]; [11]): linear dose-response

O=C(Nc1ccc([N+](=O)[O-])cc1Cl)c1cc(Cl)ccc1O [Niclosamide]
ΔTm (myoc-OLF [6]): 0.0 ± 0.2 °C | Binding mode by SPR (myoc-OLF [7]): failed to elicit an interpretable response | Kd from SPR (myoc-OLF [7]; [11]): no detectable binding ^d | Solubility behavior [8, 10]: poor solubility behavior

O=S(=O)(F)Cc1ccccc1 [PMSF]
Change in SO fluorescence in the presence of MBP (MBP [2]): Neither

O=C(CCc1ccc(O)cc1)c1c(O)cc(O)cc1O [Phloretin]
ΔTm (myoc-OLF [6]): 1.2 ± 0.0 °C | Binding mode by SPR (myoc-OLF [7]): bind non-specifically | Kd from SPR (myoc-OLF [7]; [11]): linear dose-response

Oc1cc(O)cc(/C=C/c2ccc(O)c(O)c2)c1 [Piceatannol]
ΔTm (myoc-OLF [6]): −0.4 ± 0.1 °C | Binding mode by SPR (myoc-OLF [7]): non-stoichiometric binders | Kd from SPR (myoc-OLF [7]; [11]): sigmoidal dose-response

CC(=O)c1c(O)c(C)c(O)c(Cc2c(O)c3c(c(C(=O)/C=C/c4ccccc4)c2O)OC(C)(C)C=C3)c1O [Rottlerin]
Kd (myoc-OLF [7]): 30.1 ± 0.6 µM | Binding mode by SPR (myoc-OLF [7]): promiscuous binder

C[N+](C)(C)[O-] [TMAO, trimethylamine-N-oxide]
Concentration by which the decrease in SO fluorescence levels off (myoc-OLF [9]): ≤ 1 M

CC(C)(C)c1cc(/C=C(\C#N)C(N)=S)cc(C(C)(C)C)c1O [Tyrphostin AG 879]
ΔTm (myoc-OLF [6]): −0.8 ± 0.0 °C | Kd (myoc-OLF [7]; read-out: Kd from SPR, with surfactant P-20 in buffer solution): 38.6 ± 12.7 µM | Binding stoichiometry from SPR (myoc-OLF [7]; surfactant P-20 present in SPR buffer): stoichiometric binding | Solubility behavior [8]: poor solubility behavior

NC(=O)CI [iodoacetamide]
Change in SO fluorescence in the presence of MBP (MBP [2]): Neither

OC[C@@H](O)[C@@H](O[C@H]1O[C@H](CO)[C@@H](O)[C@H](O)[C@H]1O)[C@H](O)[C@@H](O)CO [maltitol]
Change in melting temperature (ITm) (MBP [1]): 0.9 K | Concentration by which a decrease in SO fluorescence was seen (MBP [2]; 2 µM MBP, 0.6 M GdnHCl): ~ 10 µM | Kd (E. coli MBP): 50 µM

OC[C@H]1O[C@H](O[C@H]2[C@H](O)[C@@H](O)[C@@H](O[C@H]3[C@H](O)[C@@H](O)[C@@H](O[C@H]4[C@H](O)[C@@H](O)C(O)O[C@@H]4CO)O[C@@H]3CO)O[C@@H]2CO)[C@H](O)[C@@H](O)[C@@H]1O (stereo partly drawn) [maltotetraose]
Change in melting temperature (ITm) (MBP [1]): 10 K
